The nature of data set [1]: Solubility testing of saquinavir in oils, surfactants, and co-surfactants. In kind it is physicochemical. Conditions: 20 °C, 24 h. An outline of the steps:
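Excess test compound added to each neat excipient and stirred magnetically. Content quantified by HPLC with UV detection at 240 nm (retention 3.8 min). Expressed as mg/g, mean ± standard deviation.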

The conditions of data set [2]: after oral administration to HIV-infected patients; cited from earlier work.

In the case of `CC(C)(C)NC(=O)[C@@H]1C[C@@H]2CCCC[C@@H]2CN1C[C@@H](O)[C@H](Cc1ccccc1)NC(=O)[C@H](CC(N)=O)NC(=O)c1ccc2ccccc2n1` [saquinavir, Saquinavir], the Solubility of saquinavir is recorded as 145 ± 12.6 mg/g in data set [1] (in Capryol 90 (oil)); 55 ± 5.0 mg/g in data set [1] (in Cremophor® EL (surfactant)); 57 ± 4.2 mg/g in data set [1] (in Labrafac® CM10 (oil)); 105 ± 5.0 mg/g in data set [1] (in Labrasol® (surfactant)); 40 ± 3.4 mg/g in data set [1] (in PEG 400 (co-surfactant)); 228 ± 19.5 mg/g in data set [1] (in Propylene glycol (co-surfactant)). Also, the Solubility of saquinavir in data set [1] (in Transcutol® HP (co-surfactant)) stood at 158 ± 17.8 mg/g; in data set [1] (in Triglyceride (oil)) it was 1.9 ± 0.4 mg/g; in data set [1] (in Tween® 80 (surfactant)) it was 37 ± 4.3 mg/g; in data set [1] (in Water (aqueous phase)), 2.2 ± 0.3 mg/g. Moreover, in data set [2], the “time of the highest saquinavir concentration in plasma” value is 2 to 4 h.

(Values after publication PMC7327769 (Asian Journal of Pharmaceutical Sciences, 2019).)
